Results taken from ChEMBL document CHEMBL2176963, “Design, synthesis, and biological evaluation of 3-(1H-1,2,3-triazol-1-yl)benzamide derivatives as Potent Pan Bcr-Abl inhibitors including the threonine(315)→isoleucine(315) mutant” (J Med Chem, 2012).
Calls of active or inactive are those of the source. The calls are words filed in the database; no cut-off is given here.

Experiments:
[1] = Cell cycle arrest in mouse BA/F3 cells expressing Bcr-Abl T315I mutant assessed as accumulation at G0/G1 phase using propidium iodide staining by FACS analysis; format: functional, cell-based; details: BaF3
[2] = tested on: K562; experiment: Cell cycle arrest in human K562 cells expressing wild type Bcr-Abl assessed as accumulation at G0/G1 phase using propidium iodide staining by FACS analysis; format: functional, cell-based
[3] = tested on: BaF3; experiment: Induction of apoptosis in mouse BA/F3 cells expressing Bcr-Abl T315I mutant using annexin-V-FITC and 7-AAD staining by flow cytometer; format: functional, cell-based
[4] = tested on: K562; experiment: Induction of apoptosis in human K562 cells expressing wild type Bcr-Abl using annexin-V-FITC and 7-AAD staining by flow cytometer; format: functional, cell-based
[5] = Antiproliferative activity against mouse BA/F3 cells after 72 hrs by CCK-8 assay; details: BaF3, 72 h
[6] = Antiproliferative activity against mouse BA/F3 cells expressing Bcr-Abl G250E mutant after 72 hrs by CCK-8 assay; details: BaF3, 72 h
[7] = Antiproliferative activity against mouse BA/F3 cells expressing Bcr-Abl Y253F mutant after 72 hrs by CCK-8 assay; details: BaF3, 72 h
[8] = Antiproliferative activity against mouse BA/F3 cells expressing Bcr-Abl H396R mutant after 72 hrs by CCK-8 assay; details: BaF3, 72 h
[9] = Antiproliferative activity against mouse BA/F3 cells expressing Bcr-Abl F359V mutant after 72 hrs by CCK-8 assay; details: BaF3, 72 h
[10] = Antiproliferative activity against mouse BA/F3 cells expressing Bcr-Abl E255V mutant after 72 hrs by CCK-8 assay; details: BaF3, 72 h
[11] = Antiproliferative activity against mouse BA/F3 cells expressing Bcr-Abl E255K mutant after 72 hrs by CCK-8 assay; details: BaF3, 72 h
[12] = Antiproliferative activity against mouse BA/F3 cells expressing Bcr-Abl H396P mutant after 72 hrs by CCK-8 assay; details: BaF3, 72 h
[13] = Antiproliferative activity against mouse BA/F3 cells expressing Bcr-Abl M244V mutant after 72 hrs by CCK-8 assay; details: BaF3, 72 h
[14] = Antiproliferative activity against mouse BA/F3 cells expressing Bcr-Abl E355G mutant after 72 hrs by CCK-8 assay; details: BaF3, 72 h
[15] = Antiproliferative activity against mouse BA/F3 cells expressing Bcr-Abl Y253H mutant after 72 hrs by CCK-8 assay; details: BaF3, 72 h
[16] = Antiproliferative activity against mouse BA/F3 cells expressing Bcr-Abl Q252H mutant after 72 hrs by CCK-8 assay; details: BaF3, 72 h
[17] = Antiproliferative activity against mouse BA/F3 cells expressing Bcr-Abl F486S mutant after 72 hrs by CCK-8 assay; details: BaF3, 72 h
[18] = Antiproliferative activity against mouse BA/F3 cells expressing Bcr-Abl M351T mutant after 72 hrs by CCK-8 assay; details: BaF3, 72 h
[19] = tested on: BaF3; experiment: Effect on STAT5 protein level in mouse BA/F3 cells expressing Bcr-Abl T315I mutant by Western blot analysis; format: functional, cell-based
Outline: (§1)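 K562 or Ba/F3 Bcr-Abl T315I cells were treated with graded concentrations, lysed in 1× SDS sample buffer, sonicated and boiled. Lysates were run on 8−12% SDS-PAGE and transferred to PVDF. Membranes were blocked in TBS with 0.1% Tween-20 and 5% nonfat milk, then probed with primary antibody and HRP-conjugated secondary. Blots shown represent three independent experiments.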

[20] = tested on: BaF3; experiment: Effect on CrkL protein level in mouse BA/F3 cells expressing Bcr-Abl T315I mutant by Western blot analysis; format: functional, cell-based; outline: as §1
[21] = tested on: BaF3; experiment: Effect on Bcr-Abl T315I mutant protein level in mouse BA/F3 cells by Western blot analysis; format: functional, cell-based; outline: as §1
[22] = tested on: Tyrosine-protein kinase ABL1 (Mus musculus), P00520 [T315I]; experiment: Inhibition of Bcr-Abl T315I mutant-mediated STAT5 phosphorylation in mouse BA/F3 cells by Western blot analysis; format: cell-based; details: BaF3; outline: as §1
[23] = tested on: Tyrosine-protein kinase ABL1 (Mus musculus), P00520 [T315I]; experiment: Inhibition of Bcr-Abl T315I mutant-mediated CrkL phosphorylation in mouse BA/F3 cells by Western blot analysis; format: cell-based; details: BaF3; outline: as §1
[24] = tested on: K562; experiment: Effect on STAT5 protein level in human K562 cells expressing wild type Bcr-Abl by Western blot analysis; format: functional, cell-based; outline: as §1
[25] = tested on: K562; experiment: Effect on CrkL protein level in human K562 cells expressing wild type Bcr-Abl by Western blot analysis; format: functional, cell-based; outline: as §1
[26] = tested on: K562; experiment: Effect on wild type Bcr-Abl protein level in human K562 cells by Western blot analysis; format: functional, cell-based; outline: as §1
[27] = tested on: Tyrosine-protein kinase ABL1 (Mus musculus), P00520 [T315I]; experiment: Inhibition of Bcr-Abl T315I mutant phosphorylation in mouse BA/F3 cells by Western blot analysis; format: cell-based; details: BaF3; outline: as §1
[28] = Antiproliferative activity against mouse BA/F3 cells expressing wild type Bcr-Abl after 72 hrs by CCK-8 assay; details: BaF3, 72 h
[29] = tested on: K562; experiment: Antiproliferative activity against human K562 cells expressing wild type Bcr-Abl after 72 hrs by CCK-8 assay; details: K562, 72 h
[30] = tested on: K562; experiment: Antiproliferative activity against imatinib-resistant human K562 cells expressing Bcr-Abl Q252H mutant after 72 hrs by CCK-8 assay; details: K562, 72 h
[31] = Antiproliferative activity against human KU812 cells expressing wild type Bcr-Abl after 72 hrs by CCK-8 assay; details: KU812, 72 h
[32] = cells; details: Mus musculus, BaF3, 72 h

Sequence of Tyrosine-protein kinase ABL1 (Mus musculus), P00520 [T315I] (P00520 whole entry T315I): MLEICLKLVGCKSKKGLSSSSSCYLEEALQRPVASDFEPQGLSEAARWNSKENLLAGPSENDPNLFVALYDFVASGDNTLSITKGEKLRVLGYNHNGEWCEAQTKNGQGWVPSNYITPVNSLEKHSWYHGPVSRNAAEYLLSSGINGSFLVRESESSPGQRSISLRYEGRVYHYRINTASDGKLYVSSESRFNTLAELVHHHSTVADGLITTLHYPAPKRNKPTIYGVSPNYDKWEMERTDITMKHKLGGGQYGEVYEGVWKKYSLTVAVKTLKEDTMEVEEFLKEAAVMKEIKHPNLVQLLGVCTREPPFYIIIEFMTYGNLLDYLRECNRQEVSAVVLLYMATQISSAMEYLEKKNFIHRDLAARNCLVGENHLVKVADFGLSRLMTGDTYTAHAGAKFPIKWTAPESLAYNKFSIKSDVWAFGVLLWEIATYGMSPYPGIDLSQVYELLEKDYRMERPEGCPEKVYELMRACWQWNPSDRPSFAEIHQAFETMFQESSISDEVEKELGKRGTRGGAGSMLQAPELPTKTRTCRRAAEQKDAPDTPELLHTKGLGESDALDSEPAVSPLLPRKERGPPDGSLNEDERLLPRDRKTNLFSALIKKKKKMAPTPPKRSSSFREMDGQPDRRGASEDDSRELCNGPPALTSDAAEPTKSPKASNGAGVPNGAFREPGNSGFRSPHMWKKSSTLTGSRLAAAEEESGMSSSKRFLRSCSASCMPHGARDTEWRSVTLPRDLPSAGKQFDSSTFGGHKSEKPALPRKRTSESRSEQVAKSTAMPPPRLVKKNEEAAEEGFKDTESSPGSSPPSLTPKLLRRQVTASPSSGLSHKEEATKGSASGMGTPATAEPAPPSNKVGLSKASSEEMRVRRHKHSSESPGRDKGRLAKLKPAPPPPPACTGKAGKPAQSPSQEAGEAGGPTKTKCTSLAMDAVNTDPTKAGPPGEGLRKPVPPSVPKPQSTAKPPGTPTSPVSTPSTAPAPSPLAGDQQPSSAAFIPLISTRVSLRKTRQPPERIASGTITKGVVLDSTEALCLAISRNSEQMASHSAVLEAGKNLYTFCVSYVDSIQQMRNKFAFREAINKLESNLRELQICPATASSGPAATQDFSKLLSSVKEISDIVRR

| IC50 [32] [nM] | SMILES | Activity [1] | Activity [2] | Activity [3] | Activity [4] | IC50 [5] [nM] | IC50 [6] [nM] | IC50 [7] [nM] | IC50 [8] [nM] | IC50 [9] [nM] | IC50 [10] [nM] | IC50 [11] [nM] | IC50 [12] [nM] | IC50 [13] [nM] | IC50 [14] [nM] | IC50 [15] [nM] | IC50 [16] [nM] | IC50 [17] [nM] | IC50 [18] [nM] | IC50 [28] [nM] | also measured |
| --- | --- | --- | --- | --- | --- | --- | --- | --- | --- | --- | --- | --- | --- | --- | --- | --- | --- | --- | --- | --- | --- |
| 11.9 | CN1CCN(Cc2ccc(NC(=O)c3ccc(Cl)c(-n4cc(-c5cnc6[nH]ncc6c5)nn4)c3)cc2C(F)(F)F)CC1 | Active | Active | Active | Active | 372 | 1.97 | 0.52 | 5.4 | 2.31 | 3.41 | 2.75 | 0.3 | 0.61 | 0.3 | 2.97 | 7.55 | 4.17 | 0.45 | 2.49 | Activity [19]: inactive; Activity [20]: inactive; Activity [21]: inactive; inhibition [22]: Active; inhibition [23]: Active; Activity [24]: inactive; Activity [25]: inactive; Activity [26]: inactive; inhibition [27]: Dose-dependent effect; IC50 [29]: 0.43 nM; IC50 [30]: 3.91 nM; IC50 [31]: 0.08 nM |
| 3000 | Cc1ccc(NC(=O)c2ccc(CN3CCN(C)CC3)cc2)cc1Nc1nccc(-c2cccnc2)n1 [IMATINIB] | – | – | – | – | 18500 | 1860 | 1440 | 2380 | 960 | 8620 | 2950 | 110 | 129 | 362 | 17100 | 3760 | 2550 | 424 | 1830 | – |
| 775 | Cc1cn(-c2cc(NC(=O)c3ccc(C)c(Nc4nccc(-c5cccnc5)n4)c3)cc(C(F)(F)F)c2)cn1 [NILOTINIB] | – | – | – | – | 40800 | 38.6 | 60.7 | 87.2 | 159 | 473 | 292 | 6.34 | 1.54 | 8.38 | 314 | 150 | 21 | 10.3 | 65.2 | – |
| 1710 | Cc1nc(Nc2ncc(C(=O)Nc3c(C)cccc3Cl)s2)cc(N2CCN(CCO)CC2)n1 [DASATINIB] | – | – | – | – | 6590 | 0.51 | 0.58 | 1.72 | 1.94 | 1.91 | 5.72 | 0.31 | 0.12 | 0.58 | 1.29 | 6.55 | 1.71 | 0.83 | 4.5 | – |
| 13.9 | Cc1ccc(C(=O)Nc2ccc(CN3CCN(C)CC3)c(C(F)(F)F)c2)cc1-n1cc(-c2cnc3[nH]ncc3c2)nn1 | Active | Active | Active | Active | 416 | 1.67 | 0.35 | 3.73 | 1.44 | 2.96 | 3.1 | 0.28 | 0.12 | 0.37 | 1.61 | 5.49 | 1.43 | 0.4 | 2.44 | Activity [19]: inactive; Activity [20]: inactive; Activity [21]: inactive; inhibition [22]: Active; inhibition [23]: Active; Activity [24]: inactive; Activity [25]: inactive; Activity [26]: inactive; inhibition [27]: Dose-dependent effect; IC50 [29]: 0.4 nM; IC50 [30]: 5.46 nM; IC50 [31]: 0.11 nM |
